Results on 21 molecules are retold here after ChEMBL document CHEMBL4364267, “Hydrogen sulfide donating ent-kaurane and spirolactone-type 6,7-seco-ent-kaurane derivatives: Design, synthesis and antiproliferative properties” (Eur J Med Chem, 2019).

In general, IC50 refers to the concentration that inhibits the measured activity by half.

Activity calls are given as the source filed them. The rule behind the calls is not given here.

Assay [1] deals with K562. The experiment in a line: Antiproliferative activity against human K562 cells assessed as reduction in cell viability after 72 hrs by MTT assay. The format is functional, cell-based. The settings on record: K562, 72 h. Put shortly: (§1)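 MTT assay over 72 h, compounds at 64, 16, 4, 1, 0.25, 0.0625 and 0.015625 μM. MTT solution (5 mg/mL) and DMSO added afterwards, 10 min at room temperature, absorbance read at 490 nm. IC50 calculated as the mean ± SD of three independent experiments.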
On the technique in general: Tetrazolium assays rely on reduction of a dye to a coloured formazan, in cell work by metabolically active cells.

The test system of assay [2] is Bel-7402. The experiment in a line: Antiproliferative activity against human Bel7402 cells assessed as reduction in cell viability after 72 hrs by MTT assay. Format: functional, cell-based. As to conditions: Bel-7402, 72 h. Put shortly:
as §1

The subject of assay [3] is SGC-7901. As to the kind of experiment: Antiproliferative activity against human SGC7901 cells assessed as reduction in cell viability after 72 hrs by MTT assay. The format is functional, cell-based. The settings on record: SGC-7901, 72 h. Put shortly: as §1
Assay [4] deals with A549. As to the kind of experiment: Antiproliferative activity against human A549 cells assessed as reduction in cell viability after 72 hrs by MTT assay. The format is functional, cell-based. The settings on record: A549, 72 h. Put shortly:
as §1

Assay [5] relates to L02. As to the kind of experiment: Cytotoxicity against human L02 cells assessed as reduction in cell viability after 72 hrs by MTT assay. Format: cell-based. As to conditions: L02, 72 h. In outline:
as §1

Assay [6] deals with PBMC. As to the kind of experiment: Cytotoxicity against human PBMC assessed as reduction in cell viability after 72 hrs by MTT assay. The format is cell-based. In outline:
as §1

Assay [7] can be described thus: Induction of H2S generation in PBS containing Na2S and MB+ cocktail in presence of TCEP/L-cysteine measured at 15 to 20 mins after 20 mins compound incubation by methylene blue dye based UV-Vis spectrophotometric method. The format is functional. Put shortly: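 Na2S standards (5–150 μM) in sodium phosphate buffer reacted 20 min at room temperature with methylene blue cocktail (FeCl3/HCl, N,N-dimethyl-1,4-phenylenediamine/HCl, Zn(OAc)2) to build a 670 nm calibration curve. Compounds from 40 mM THF stock added to phosphate buffer with 1 mM TCEP or L-cysteine. Aliquots taken into the cocktail at set times, incubated 20 min, read at 670 nm. Mean of three experiments.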

As for `C=C1C(=O)[C@]23[C@H](OC(=O)CCCC(=O)Oc4ccc(-c5cc(=S)ss5)cc4)[C@H]1CC[C@H]2[C@@]12CO[C@]3(O)[C@@H](O)[C@@H]1C(C)(C)CCC2=O`, the IC50 amounted to 3.84 µM in assay [1]; 3.04 µM in assay [2]; 6.59 µM in assay [3]; 4.38 µM in assay [4]; 21 µM in assay [5]; 17.2 µM in assay [6].

Turning to `C=C1C(=O)[C@]23[C@H](O)[C@H]1CC[C@H]2[C@@]12CO[C@]3(O)[C@@H](O)[C@@H]1C(C)(C)CC[C@@H]2O` [ORIDONIN], the IC50 in assay [2] was 8.31 µM; in assay [3] it was 7.87 µM; in assay [4], 17.8 µM; in assay [5] it was 18.7 µM; in assay [6], greater than 50 µM.

Turning to `C=C1C(=O)[C@@]23C(=O)OC[C@]4([C@@H](OC(C)=O)CCC(C)(C)[C@H]4C=O)[C@@H]2CC[C@@H]1[C@H]3OC(=O)CCCC(=O)Oc1ccc(-c2cc(=S)ss2)cc1`, the IC50 was 3.27 µM in assay [1]; 4.59 µM in assay [2]; 7.66 µM in assay [3]; 14.8 µM in assay [4]; greater than 50 µM in assay [5]; 30.7 µM in assay [6]. The result in assay [7] was Active.

Turning to `C=C1C(=O)[C@@]23C(=O)OC[C@]4([C@@H](OC(C)=O)CCC(C)(C)[C@H]4C=O)[C@@H]2CC[C@@H]1[C@H]3O`, the IC50 was 8.96 µM in assay [1]; greater than 50 µM in assay [2]; 49.8 µM in assay [3]; 27.4 µM in assay [4]; greater than 50 µM in assay [5]; greater than 50 µM in assay [6].

Consider `C=C1C(=O)[C@@]23C(=O)OC[C@]4(C(=O)CCC(C)(C)[C@H]4C=O)[C@@H]2CC[C@@H]1[C@H]3OC(=O)CCCCC1CCSS1` (stereo partly drawn), for which the IC50 in assay [1] is 2.59 µM; in assay [2] it was 2.56 µM; in assay [3], 6.43 µM; in assay [4], 7.92 µM; in assay [5], 19.9 µM; in assay [6], greater than 50 µM. The result in assay [7] was Active.

With `C=C1C(=O)[C@@]23C(=O)OC[C@]4([C@@H](OC(C)=O)CCC(C)(C)[C@H]4C=O)[C@@H]2CC[C@@H]1[C@H]3OC(=O)CCC(=O)Oc1ccc(-c2cc(=S)ss2)cc1`, the IC50 in assay [1] is 15.3 µM; in assay [2], 9.73 µM; in assay [3], 17.9 µM; in assay [4], 27.5 µM; in assay [5], greater than 50 µM; in assay [6], 25.9 µM. Moreover, the result in assay [7] was Active.

Turning to `C=C1C(=O)[C@]23[C@H](O)[C@H]1CC[C@H]2[C@@]12CO[C@]3(O)[C@@H](O)[C@@H]1C(C)(C)CCC2=O`, the IC50 was 4.02 µM in assay [1]; 3.88 µM in assay [2]; 16.5 µM in assay [3]; 9.86 µM in assay [4]; 23.4 µM in assay [5]; greater than 50 µM in assay [6].

`C=C1C(=O)[C@@]23C(=O)OC[C@]4([C@@H](OC(C)=O)CCC(C)(C)[C@H]4C=O)[C@@H]2CC[C@@H]1[C@H]3OC(=O)CCCCC1CCSS1` (stereo partly drawn): the 50% inhibitory concentration (IC50) in assay [1] is 6.75 µM; in assay [2], 4.58 µM; in assay [3] it was 10 µM; in assay [4], 19.9 µM; in assay [5] it was 36.5 µM; in assay [6], greater than 50 µM. Besides, in assay [7], the result was Active.

Regarding `C=C1C(=O)[C@]23[C@H](OC(=O)CCCCC4CCSS4)[C@H]1CC[C@H]2[C@@]12CO[C@]3(O)[C@@H](O)[C@@H]1C(C)(C)CC[C@@H]2OC(C)=O` (stereo partly drawn), the IC50 in assay [1] came to 2.84 µM; in assay [2] it was 2.25 µM; in assay [3], 6.02 µM; in assay [4], 8.65 µM; in assay [5], 41.1 µM; in assay [6], 28.8 µM. Moreover, in assay [7], the outcome was Active.

As for `C=C1C(=O)[C@@]23C(=O)OC[C@]4(C(=O)CCC(C)(C)[C@H]4C=O)[C@@H]2CC[C@@H]1[C@H]3O`, the IC50 in assay [1] was 3.26 µM; in assay [2] it was 4.67 µM; in assay [3] it was 19.5 µM; in assay [4] it was 5.31 µM; in assay [5], 29.7 µM; in assay [6], greater than 50 µM.

Take `C=C1C(=O)[C@]23[C@H](OC(=O)CCC(=O)Oc4ccc(-c5cc(=S)ss5)cc4)[C@H]1CC[C@H]2[C@@]12CO[C@]3(O)[C@@H](O)[C@@H]1C(C)(C)CC[C@@H]2OC(C)=O`: the IC50 in assay [1] came to 2.54 µM; in assay [2], 2.87 µM; in assay [3] it was 5.49 µM; in assay [4] it was 6.34 µM; in assay [5] it was 23.2 µM; in assay [6], 44.1 µM.

On to `C=C1C(=O)[C@]23[C@H](OC(=O)CCC(=O)Oc4ccc(-c5cc(=S)ss5)cc4)[C@H]1CC[C@H]2[C@@]12CO[C@]3(O)[C@@H](O)[C@@H]1C(C)(C)CCC2=O`, for which the IC50 in assay [1] was 3.66 µM; in assay [2], 3.52 µM; in assay [3], 12.5 µM; in assay [4], 9.78 µM; in assay [5], greater than 50 µM; in assay [6], 29.6 µM.

For the molecule `C=C1C(=O)[C@@]23C(=O)OC[C@]4(C(=O)CCC(C)(C)[C@H]4C=O)[C@@H]2CC[C@@H]1[C@H]3OC(=O)c1ccccc1C(=O)Oc1ccc(-c2cc(=S)ss2)cc1`, the IC50 was found to be 4.25 µM in assay [1]; 3.26 µM in assay [2]; 5.93 µM in assay [3]; 7.45 µM in assay [4]; 26.2 µM in assay [5]; 31.4 µM in assay [6]. The result in assay [7] was Active.

As to `Oc1ccc(-c2cc(=S)ss2)cc1`, the IC50 in assay [1], in assay [2], in assay [3], in assay [4], in assay [5] and in assay [6] was greater than 50 µM in each case.

Take `C=C1C(=O)[C@]23[C@H](OC(=O)c4ccccc4C(=O)Oc4ccc(-c5cc(=S)ss5)cc4)[C@H]1CC[C@H]2[C@@]12CO[C@]3(O)[C@@H](O)[C@@H]1C(C)(C)CC[C@@H]2OC(C)=O`: the IC50 in assay [1] was 11.4 µM; in assay [2], 7.68 µM; in assay [3] it was 12.4 µM; in assay [4] it was 16.7 µM; in assay [5], greater than 50 µM; in assay [6], 39.5 µM. In addition, the outcome in assay [7] was Active.

On to `C=C1C(=O)[C@]23[C@H](OC(=O)CCCC(=O)Oc4ccc(-c5cc(=S)ss5)cc4)[C@H]1CC[C@H]2[C@@]12CO[C@]3(O)[C@@H](O)[C@@H]1C(C)(C)CC[C@@H]2OC(C)=O`, for which the IC50 in assay [1] is 2.02 µM; in assay [2] it was 1.94 µM; in assay [3], 5.36 µM; in assay [4], 9.76 µM; in assay [5], 14.7 µM; in assay [6], greater than 50 µM.

On to `O=C(O)CCCCC1CCSS1` (stereo not drawn) [LIPOIC ACID, ALPHA], for which the IC50 in assay [1], in assay [2], in assay [3], in assay [4], in assay [5] and in assay [6] was greater than 50 µM throughout.

In the case of `C=C1C(=O)[C@]23[C@H](OC(=O)c4ccccc4C(=O)Oc4ccc(-c5cc(=S)ss5)cc4)[C@H]1CC[C@H]2[C@@]12CO[C@]3(O)[C@@H](O)[C@@H]1C(C)(C)CCC2=O`, the IC50 in assay [1] is 4.8 µM; in assay [2], 5.34 µM; in assay [3], 14.9 µM; in assay [4], 7.69 µM; in assay [5], 42.6 µM; in assay [6], greater than 50 µM. For the same molecule, the result in assay [7] was Active.

Take `C=C1C(=O)[C@@]23C(=O)OC[C@]4(C(=O)CCC(C)(C)[C@H]4C=O)[C@@H]2CC[C@@H]1[C@H]3OC(=O)CCC(=O)Oc1ccc(-c2cc(=S)ss2)cc1`: the half-maximal inhibitory concentration (IC50) in assay [1] came out at 1.82 µM; in assay [2], 1.38 µM; in assay [3], 4.24 µM; in assay [4] it was 5.54 µM; in assay [5], 18.2 µM; in assay [6], 16.6 µM. Also, the result in assay [7] was Active.

For the molecule `C=C1C(=O)[C@]23[C@H](O)[C@H]1CC[C@H]2[C@@]12CO[C@@]3(O)[C@@H](O)[C@@H]1C(C)(C)CC[C@@H]2OC(C)=O`, the IC50 in assay [1] is 4.92 µM; in assay [2], 3.59 µM; in assay [3], 6.45 µM; in assay [4] it was 13.5 µM; in assay [5], 22.4 µM; in assay [6] it was greater than 50 µM.

`O=c1[nH]cc(F)c(=O)[nH]1` [FLUOROURACIL]: the IC50 was 4.02 µM in assay [1]; 17.6 µM in assay [2]; 6.38 µM in assay [3]; greater than 50 µM in assay [5]; greater than 50 µM in assay [6].
